Source: PubChem BioAssay
RAD52 anneal inh: inhibitors of human RAD52 DNA annealing. recombinant RAD52 DNA annealing, FRET fluorescence. P43351. inhibition, % at 18.7 µM. hit rate 0.46% among 360,000;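 active = every replicate showing at least 50% inhibition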
RAD54 inh: inhibitors of human RAD54 branch migration; RAD54 Holliday junction branch migration, FAM/BHQ fluorescence; inhibition, % at 10.4 µM; hit rate 0.14% among 360,000;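 active = mean normalized replicate activity at least 40 and at least half of replicates scoring 40 or more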;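 note: 0% = median of neutral control wells and 100% = median of positive control wells; inhibitors cause a drop in the FAM fluorescence signal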
FN deposition inh: fibronectin deposition inhibition; AH1F fibroblasts, Alexa488-fibronectin deposition fluorescence, overnight; inhibition, % at 12.6 µM; hit rate 0.086% among 350,000;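 active = mean inhibition across replicates of 30% or more, regardless of how many single replicates reach that level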;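 note: positive control wells lacked labelled fibronectin entirely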
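Assay system: AH1F fibroblasts assembling fluorescent fibronectin matrix; Amount: 10000 AH1F cells per well; Buffer or medium: DMEM, 2% serum; Probe or stimulus: Alexa488-fibronectin, 24 nM final in well; Doses: single compound dose, delivered by pin transfer; Incubation: 1 h adhesion, overnight exposure; Measured by: fluorescence 485/525 nm; Read-out: fibronectin deposition inhibition.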
N-glyco inh: blocks N-linked glycosylation in D54 reporter cells; D54 ERlucT glycosylation luciferase reporter, 24 h; percent of 100 nM tunicamycin response; AID 588692; hit rate 0.23% among 360,000; reporter increase, % at 12.5 µM;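 active = mean luciferase reporter signal, scaled so untreated is 0 and the glycosylation-blocking control 100, at or above a set limit in every replicate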;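 note: luciferase carries N-glycosylation sites so blocking glycosylation raises the light; 0% = median of neutral control wells and 100% = median of 100 nM tunicamycin wells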
MLL AF4-AF9 inh: inhibitors of human MLL-AF4/AF9 interaction; P42568; AlphaScreen, biotin-AF4 peptide binding to FLAG-AF9; inhibition, % at 10 µM; hit rate 0.47% among 350,000; AID 651704;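 active = every replicate reaching a set inhibition limit, whatever the replicate mean, cut at about 25% in these data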;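 note: 0% = plate neutral control median and 100% = total signal loss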
Target sequence (P42568 whole entry, looked up): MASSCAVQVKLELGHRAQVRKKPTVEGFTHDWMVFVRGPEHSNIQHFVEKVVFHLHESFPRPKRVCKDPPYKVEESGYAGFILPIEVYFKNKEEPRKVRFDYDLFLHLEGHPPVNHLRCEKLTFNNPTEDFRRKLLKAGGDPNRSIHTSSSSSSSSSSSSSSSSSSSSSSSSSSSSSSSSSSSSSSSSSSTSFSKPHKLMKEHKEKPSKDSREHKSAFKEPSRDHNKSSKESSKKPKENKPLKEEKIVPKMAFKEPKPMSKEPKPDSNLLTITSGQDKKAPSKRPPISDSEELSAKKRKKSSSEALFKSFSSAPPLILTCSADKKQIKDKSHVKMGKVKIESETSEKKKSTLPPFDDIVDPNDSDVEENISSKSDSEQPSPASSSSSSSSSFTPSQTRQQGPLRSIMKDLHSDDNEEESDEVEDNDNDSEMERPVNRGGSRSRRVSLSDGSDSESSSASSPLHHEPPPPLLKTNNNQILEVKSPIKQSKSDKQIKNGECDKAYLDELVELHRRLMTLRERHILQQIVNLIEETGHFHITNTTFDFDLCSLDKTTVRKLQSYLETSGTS
Active calls of the source: *; u = inconclusive; x = no result shown; ! = not active in a repeat. Shown are actives, neighbours in structure and some others; about 0.92% of the full set was active somewhere.

SMILES	RAD52 anneal inh	RAD54 inh	FN deposition inh	N-glyco inh	MLL AF4-AF9 inh
Cc1ccc(Sc2c(CO)c(-c3ccccc3)nn2C)cc1	-3	x	-15	29*	-3
C[C@H](CO)N1C[C@H](C)[C@@H](CN(C)Cc2ccc(Cl)c(Cl)c2)Oc2ccc(NS(=O)(=O)c3ccccc3)cc2CC1=O	64*	-6	-9	x	0
COc1ccc2c3c(n(C)c2c1)[C@@H](CO)N(C(=O)C1CCC1)CC31CCN(Cc2cccc(F)c2)CC1	10	x	x	x	29*
Cc1ccc(S(=O)(=O)N(C)C[C@H]2OCCCC[C@@H](C)Oc3ccc(NC(=O)CCCN(C)C)cc3C(=O)N([C@H](C)CO)C[C@@H]2C)cc1	14	4	-12	x	-2
COc1cc(OC)c2c(-c3ccccc3)cc(=O)oc2c1C(CC(=O)N1CCOCC1)c1ccc(N(C)C)cc1 (centres undefined)	-7	4	-1	-2	20
COc1ccc(-c2cnc3c(c2)C(=O)N([C@H](C)CO)C[C@H](C)[C@H](CN(C)C(=O)Cc2ccccn2)O3)cc1	8	17	x	x	-6
CN1c2ccc(C3=CCCCC3)cc2[C@H]2[C@H](CCN2C(=O)C2CC2)[C@@H]1CO	-64	x	x	x	69*
COc1ccc(Nc2ccccc2N)cc1	-11	x	-5	-9	40*
COc1ccc2cc3[n+](cc2c1O)CCc1cc2c(cc1-3)OCO2	6	x	-11	x	0
Cc1ccc(-c2ccc([C@H]3[C@H](CO)N4CCCCN(S(=O)(=O)c5cccc(C)c5)C[C@@H]34)cc2)cc1	50*	2	x	x	0
COc1ccc(Cl)cc1S(=O)(=O)Nc1ccc2c(c1)n(C)c(=O)n2C	-20	14	-7	58*	0
C=CCn1cc(C(=O)N2CCN(CC)CC2)c(=O)c2cc(S(=O)(=O)N(CC)CC)ccc21	-6	-6	-4	1	45*
COc1cc(CN2C[C@@H]3N[C@H](C2)C3c2ccc(-c3cccc(OC)c3)cc2)cc(OC)c1 (some centres undefined)	59*	x	-3	x	26*!
COCCCNc1nc2cc(OC)c(OC)cc2c2nc(-c3ccccc3)nn12	-2	39	-1	0	-3
C[C@@H]1CCCCO[C@H](CN(C)S(=O)(=O)c2cn(C)cn2)[C@@H](C)CN([C@H](C)CO)C(=O)c2cc(NC(=O)Nc3ccccc3)ccc2O1	-1	-2	-1	x	-2
CCCNC(=O)N1CC2(CN(CC3CCCCC3)C2)c2c(n(C)c3cc(OC)ccc23)[C@H]1CO	10	x	-8	x	u
COCC(=O)N1CCC2(CC1)CN(C(=O)Cc1ccccc1)[C@H](CO)c1c2c2ccc(OC)cc2n1C	16	x	x	x	-1
COCC(=O)Nc1ccc2c(c1)C(=O)N(C)C[C@H](OC)[C@@H](C)CN(CC1CCCCC1)[C@H](C)CO2	0	-2	-8	x	9
C[C@H]1CN([C@@H](C)CO)C(=O)c2cc(NC(=O)CCCN(C)C)ccc2O[C@H]1CN(C)Cc1ccc(Oc2ccccc2)cc1	16	0	x	x	u
COc1ccc(NC(=O)N(C)C[C@H]2Oc3ccc(NS(=O)(=O)c4c(C)noc4C)cc3CC(=O)N([C@@H](C)CO)C[C@H]2C)cc1	12	9	x	x	-13
O=C(C[C@H]1C=C[C@@H](NC(=O)Nc2ccc3c(c2)OCO3)[C@H](CO)O1)NCc1ccc(Cl)cc1	-3	-2	x	x	0
C[C@@H]1CN([C@@H](C)CO)C(=O)c2cc(NC(=O)C3CCCCC3)ccc2O[C@@H](C)CCCCO[C@@H]1CN(C)C(=O)Nc1ccc(C(F)(F)F)cc1	60*	0	x	x	-1
COc1ccc(NC(=O)N(C)C[C@@H]2OCCCC[C@H](C)Oc3ccc(NS(=O)(=O)c4ccc(Cl)cc4)cc3C(=O)N([C@H](C)CO)C[C@@H]2C)cc1	40	-4	4	x	1
COCC(=O)Nc1ccc2c(c1)[C@@H]1C[C@@H](CC(=O)O)O[C@H](CO)[C@@H]1O2	9	x	x	x	4
COc1ccc2c3c(n(C)c2c1)[C@H](CO)N(C(=O)C1CCC1)CC31CCN(Cc2cccc(F)c2)CC1	9	x	x	x	u
CN=c1scc(-c2ccco2)n1/N=C/c1ccc(O)c(O)c1	-12	x	7	-15	26*
O=C(Nc1cccc(F)c1)N1C[C@@H]2N[C@H](C1)C2c1ccc(-c2ccccc2F)cc1 (some centres undefined)	64*!	x	7	x	-1
Cn1c2c(c3ccccc31)CCN1CCC[C@]21c1ccccc1	4	0	-19	-1	26*
